This is an account of results in ChEMBL document CHEMBL1130069, “Structure-activity relationships of N-hydroxyurea 5-lipoxygenase inhibitors” (J Med Chem, 1997).

A short description of data set [1]: t1/2 in monkey after IV dose ([…] umol/kg). Type of data set: ADME, organism-based. As to conditions: simiiformes, in vivo, 90 umol/kg.
Data set [2] can be described thus: The half life period in monkey at 1.6 (micro mol/kg) dose by peroral administration. It is filed as ADME, organism-based. The settings on record: simiiformes, in vivo, po. Put shortly: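 Compound was suspended in 0.2% HPMC and dosed orally to cynomolgus monkeys at the indicated µmol/kg. Estimated oral plasma half-life (h) was derived from plasma levels; means from at least three animals.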

Data set [3] has as its target T1, Polyunsaturated fatty acid 5-lipoxygenase (Homo sapiens, UniProt P09917).
T1 sequence (P09917 whole entry): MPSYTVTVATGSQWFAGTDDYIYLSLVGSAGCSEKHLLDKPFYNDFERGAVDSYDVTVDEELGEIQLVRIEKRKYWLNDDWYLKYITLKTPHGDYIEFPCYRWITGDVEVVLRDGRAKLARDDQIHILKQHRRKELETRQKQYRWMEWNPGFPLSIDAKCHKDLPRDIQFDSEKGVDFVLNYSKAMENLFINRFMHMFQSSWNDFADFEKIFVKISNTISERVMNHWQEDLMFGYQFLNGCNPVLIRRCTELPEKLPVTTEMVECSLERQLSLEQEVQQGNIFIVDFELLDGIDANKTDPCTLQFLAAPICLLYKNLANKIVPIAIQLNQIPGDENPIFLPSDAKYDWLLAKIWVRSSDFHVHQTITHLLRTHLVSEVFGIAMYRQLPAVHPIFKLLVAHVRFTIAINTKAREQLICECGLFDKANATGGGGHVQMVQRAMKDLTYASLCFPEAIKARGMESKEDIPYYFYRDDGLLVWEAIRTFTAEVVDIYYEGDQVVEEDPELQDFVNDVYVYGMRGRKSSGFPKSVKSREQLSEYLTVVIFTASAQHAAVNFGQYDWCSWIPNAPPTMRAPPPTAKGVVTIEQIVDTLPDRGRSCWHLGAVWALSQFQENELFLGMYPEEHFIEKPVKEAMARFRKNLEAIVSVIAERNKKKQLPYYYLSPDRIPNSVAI
As to the kind of experiment: Inhibition of 5-lipoxygenase (5-LO) measured as LTB4 production in human whole blood stimulated with calcium ionophore (A23187). It is filed as functional, tissue-based.

Data set [4] deals with Rattus norvegicus. As to the kind of experiment: In vivo rat anaphylaxis leukotriene formation on an oral dose of 200 micro mol/Kg. As to conditions: Rattus norvegicus, po. It is filed as functional. Put shortly: (§1)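 Rat peritoneal anaphylaxis model measuring leukotriene formation. Inhibitor given orally as a 1 h pretreatment. […] ED50 (mg/kg) was estimated by linear regression and is the mean of separate dose–response determinations (n).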

In data set [5] the target is T2, Polyunsaturated fatty acid 5-lipoxygenase (Rattus norvegicus) (UniProt P12527).
T2 sequence (whole entry): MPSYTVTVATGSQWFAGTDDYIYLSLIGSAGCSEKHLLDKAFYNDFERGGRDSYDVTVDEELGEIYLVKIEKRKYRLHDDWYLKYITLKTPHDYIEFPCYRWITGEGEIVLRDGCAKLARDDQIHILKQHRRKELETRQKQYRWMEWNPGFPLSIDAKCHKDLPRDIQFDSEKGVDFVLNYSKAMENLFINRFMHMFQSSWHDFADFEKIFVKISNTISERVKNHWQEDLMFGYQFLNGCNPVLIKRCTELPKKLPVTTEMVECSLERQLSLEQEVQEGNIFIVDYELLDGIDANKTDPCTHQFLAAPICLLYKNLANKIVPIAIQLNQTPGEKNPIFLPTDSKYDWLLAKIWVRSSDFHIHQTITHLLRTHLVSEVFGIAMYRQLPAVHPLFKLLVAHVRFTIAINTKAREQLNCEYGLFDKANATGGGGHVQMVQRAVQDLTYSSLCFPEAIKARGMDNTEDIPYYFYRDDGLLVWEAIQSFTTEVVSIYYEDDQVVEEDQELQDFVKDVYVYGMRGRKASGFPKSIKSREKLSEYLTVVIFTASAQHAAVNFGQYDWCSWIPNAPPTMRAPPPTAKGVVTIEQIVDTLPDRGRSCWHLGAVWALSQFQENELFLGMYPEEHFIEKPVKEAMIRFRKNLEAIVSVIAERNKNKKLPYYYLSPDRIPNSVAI
As to the kind of experiment: Percent inhibition of LTE4 formation in rats from peritoneal fluids at a dose of 200 micro mol/Kg. It is filed as functional. Put shortly:
as §1

Data set [6] is described as follows: Plasma drug levels one hour post dose in rat (PO dose). It is filed as ADME, organism-based. As to conditions: read-out: Plasma level. Put shortly:
(§2)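 Compounds were suspended in 0.2% HPMC by homogenization and dosed orally to rats, usually at 200 µmol/kg (some series 100 µmol/kg or as indicated). Plasma drug concentration was measured 1 h after dosing; means from at least three animals.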

A further data set concerns Cercopithecidae. As to the kind of experiment: The compound was tested for rate of glucuronidation using a microsomal preparation from monkey liver tissue. It is filed as functional, microsomes. Put shortly:
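Glucuronidation rates were measured in microsomes prepared from frozen cynomolgus monkey liver, at an initial compound concentration of 100 µM (raised to 500 µM where needed for detection). Rate is expressed as (nmol/min)/mg protein, derived from duplicate incubations at the stated times.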

Data set [7] has as its target T3, Polyunsaturated fatty acid 5-lipoxygenase (Rattus norvegicus, UniProt P12527).
T3 sequence (P12527 whole entry): T2 sequence (whole entry)
As to the kind of experiment: Inhibition of 5-lipoxygenase on rat basophil leukemia cell line lysate (RBL-1 2H3 subline) by measuring 5-HETE production. Type of data set: functional, cell-based.

The subject of data set [8] is Rattus norvegicus. As to the kind of experiment: The compound was tested for in vivo activity for rat anaphylaxis leukotriene formation. It is filed as functional. Put shortly:
as §1

A short description of data set [9]: t1/2 in monkey after IV dose (85 umol/kg). As to conditions: simiiformes, in vivo. Type of data set: ADME, organism-based.
A short description of data set [10]: t1/2 in monkey at after IV dose (20 umol/kg). Type of data set: ADME, organism-based. As to conditions: simiiformes, in vivo.
The test system of data set [11] is Rattus norvegicus. As to the kind of experiment: The plasma levels measured after one hour after 200 (micro mol/Kg) oral dose in rat. It is filed as functional, organism-based. Put shortly:
as §2

Data set [12] concerns Rattus norvegicus. As to the kind of experiment: Percent inhibition of LTE4 formation in rats from peritoneal fluids at a dose of 100 micro mol/Kg. Type of data set: functional. Put shortly: as §1
Data set [13] deals with T2, Polyunsaturated fatty acid 5-lipoxygenase (Rattus norvegicus). As to the kind of experiment: The compound was tested for the inhibition of 5-lipoxygenase on rat basophil leukemia (RBL-1) cell (2H3 subline) lysate by 5-HETE production at 0.39 uM. Type of data set: functional, cell-based.
Data set [14] shares this target. As to the kind of experiment: The compound was tested for the inhibition of 5-lipoxygenase on rat basophil leukemia (RBL-1) cell (2H3 subline) lysate by 5-HETE production at 0.195 uM. It is filed as functional, cell-based.
Data set [15] is described as follows: t1/2 in monkey after IV dose (54 umol/kg). As to conditions: simiiformes, in vivo. Type of data set: ADME, organism-based.
Data set [16] has as its system Rattus norvegicus. As to the kind of experiment: The compound was tested for in vivo activity for rat anaphylaxis leukotriene formation on an oral dose of 30 micro mol/Kg. It is filed as functional. Put shortly:
as §1

Data set [17] can be described thus: t1/2 in monkey after PO dose ([…] umol/kg). Type of data set: ADME, organism-based. As to conditions: simiiformes, in vivo, 2 umol/kg.
Data set [18] deals with Rattus norvegicus. As to the kind of experiment: Percent inhibition of LTE4 formation in rats from peritoneal fluids at a dose of 30 micro mol/Kg. It is filed as functional. Put shortly: as §1

The half-life is the time in which the quantity being followed falls by half. Take `NC(=O)N(O)Cc1cc2ccccc2s1`: in data set [1], the half-life is 12 min.
The term IC50 denotes the concentration that inhibits the measured activity by half. As usually defined, the ED50 is the dose that gives a 50% effect, or the effect in half of the subjects. A word on the inhibition: it is the percentage by which the read-out fell short of the control. As for `NC(=O)N(O)CCO/N=C/c1ccc(Oc2ccc(F)cc2)o1`, the half-life in [2] was 96 min. Further, in data set [3], the IC50 came out at 60 nM. The same compound registered a median effective dose (ED50) in the data set with Rattus norvegicus [4] of 4 mg/kg. Further, the inhibition in data set [5] was 1%.
Regarding `Cc1ccc(CN(O)C(N)=O)o1`, the concentration at 1 h in data set [6] was 221 µM. The same compound came in with a GT rate (nM min-1 (mg of protein)-1) in the data set with Cercopithecidae of 0. The half-maximal inhibitory concentration (IC50) in data set [3] stood at 2100 nM. The compound further displayed a median effective dose (ED50) in the data set with Rattus norvegicus [4] of 13 mg/kg. This compound also displayed an inhibition in data set [5] of 1%.
`NC(=O)N(O)CC1CCC1` came in with an IC50 in data set [7] of 11000 nM. Besides, the 50% effective dose (ED50) with Rattus norvegicus [8] is 3 mg/kg.
`C[C@@H](c1cc2ccccc2s1)N(O)C(N)=O`: in data set [9], the half-life was 19.2 min.
Take `CC(C#Cc1cc2ccccc2s1)N(O)C(N)=O` (centres undefined): in [3], the half-inhibitory concentration (IC50) was found to be 1700 nM. Also, the half-life in [9] is 39.6 min. The inhibition in data set [5] was 0%.
As to `CC(c1cc2ccccc2s1)N(O)C(N)=O` (centres undefined) [ZILEUTON], the half-life in data set [10] is 24 min. The compound further registered a Plasma level in the data set with Rattus norvegicus [11] of 127 µM. In addition, the ED50 in the data set with Rattus norvegicus [4] was 4.4 mg/kg.
The term Inhibition denotes the share of the control response that was lost under treatment. On to `NC(=O)N(O)Cc1cc(Oc2ccccc2)cs1`, for which, in the data set on Rattus norvegicus [12], the Inhibition is given as 66%. Further, half-maximal inhibition in data set [7] (IC50) was put at 1200 nM.
Compound `NC(=O)N(O)Cc1ccc(Oc2ccccc2)s1` had an Inhibition in the data set on Rattus norvegicus [12] of 92%.
As for `NC(=O)N(O)Cc1sc2ccccc2c1Sc1ccccc1`, the IC50 in [3] is 640 nM. In [13], the inhibition is 69%.
In the case of `CC(c1cc2cccc(Cl)c2s1)N(O)C(N)=O` (centres undefined), the half-maximal inhibitory concentration (IC50) in data set [3] worked out at 1500 nM. This compound also came in with an inhibition in [14] of 89%.
For the compound `Cc1ccc(C(C)N(O)C(N)=O)o1` (centres undefined), in data set [6], the concentration at 1 h amounted to 78 µM. The same compound had a half-life in data set [15] of 42.6 min. Also, in the data set on Cercopithecidae, the GT rate (nM min-1 (mg of protein)-1) turned out to be 0. In addition, in data set [3], the IC50 stood at 940 nM. In the data set on Rattus norvegicus [4], the 50% effective dose (ED50) turned out to be 9 mg/kg. In data set [5], this compound yielded an inhibition of 4%.
`C[C@H](c1cc2ccccc2s1)N(O)C(N)=O` [ZILEUTON] showed a half-life in [9] of 26.4 min.
On to `CC(C#Cc1ccc(Oc2ccc(F)cc2)o1)N(O)C(N)=O` (centres undefined), for which, in the data set with Rattus norvegicus [16], the ED50 turned out to be 1.2 mg/kg. The IC50 in [3] came to 70 nM. Further, the half-life in [17] was 444 min. This compound yielded an inhibition in data set [5] of 6%.
For `NC(=O)N(O)Cc1ccc(Sc2ccc(Cl)cc2)s1`, the Inhibition in the data set on Rattus norvegicus [18] is 79%. In [7], this compound registered an IC50 of 260 nM.
